Assay results: publication PMC9575670 (Journal of Medicinal Chemistry, 2022)

Columns and labels:
[1] = tested on: normal CCD-18Co cell line; test: MTT in vitro antiproliferation assay, CCD-18Co; format: cell-based; conditions: Homo sapiens, 24 h, read-out: IC50 ± SD CCD-18Co
MCF-7 cells = test: Cell cycle analysis by flow cytometry; format: cell-based, human; conditions: MCF-7, up to 1.0 μM, 24 h, compared to vehicle
[2] = tested on: colon cancer (HCT 116) cell line; test: MTT in vitro antiproliferation assay, HCT 116; format: cell-based; conditions: Homo sapiens, HCT-116, 24 h, read-out: IC50 ± SD HCT 116
[3] = tested on: lung normal (MRC-5) cell line; test: MTT in vitro antiproliferation assay, MRC-5; format: cell-based; conditions: Homo sapiens, MRC5, 24 h, read-out: IC50 ± SD MRC-5
tubulin = test: In vitro tubulin polymerization assay; format: biochemical; conditions: 20 μM, compared to vehicle control
[4] = tested on: pancreatic cancer (ASPC-1) cell line; test: MTT in vitro antiproliferation assay, ASPC-1; format: cell-based; conditions: Homo sapiens, ASPC1, 24 h, read-out: IC50 ± SD ASPC-1
[5] = tested on: breast cancer (MCF-7) cell line; test: MTT in vitro antiproliferation assay, MCF-7; format: cell-based; conditions: Homo sapiens, MCF7, 24 h, read-out: IC50 ± SD MCF-7
[6] = tested on: cancer cell lines (ASPC-1, A549, MCF-7, HCT 116); test: MTT in vitro antiproliferation assay, cancer cell line panel; format: cell-based, human; conditions: for IC50: Homo sapiens, 24 h, read-out: IC50 values in cancer cell lines (range); for selectivity index (SI) / cancer cell selectivity over normal cells (MRC-5), range: range over cancer cell lines vs MRC-5
[7] = tested on: lung normal IMR-90 cell line; test: MTT in vitro antiproliferation assay, IMR-90; format: cell-based; conditions: Homo sapiens, IMR-90, 24 h, read-out: IC50 ± SD IMR-90
[8] = tested on: lung cancer (A549) cell line; test: MTT in vitro antiproliferation assay, A549; format: cell-based, human; conditions: for IC50: Homo sapiens, A549, 24 h, read-out: IC50 ± SD A549; for selectivity index (SI), cancer cells (A549) over normal cells (MRC-5): IC50 MRC-5 / IC50 A549
A549 cells = test: Cell cycle analysis by flow cytometry; format: cell-based, human; conditions: A549, up to 1.0 μM, 24 h, compared to vehicle
4T1 cells tumor = test: In vivo antitumor activity, 4T1 xenograft model, 11 day study; parameters: species or system BALB/c mice; conditions: G4 DOX: 2 mg/kg IP once in 3 days
Procedure, shortened: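 BALB/c mice received 4T1 cells (1 × 10^5/mouse) subcutaneously into the left mammary fat pad. Caliper volume = length × width²/2. At about 50 mm³, mice were allocated to four groups, unrandomized and unblinded. All dosing was IP: 0.9% saline vehicle; test compound 0.711 or 1.422 mg/kg (days 1–3) then 14.22 or 28.44 mg/kg (days 4–11); doxorubicin 2 mg/kg every 3 days. Tumours were excised on day 12 and volume and mass measured; one-way ANOVA.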

Compound	IC50 [1] [µM]	accumulation of cells in the G2/M phase (MCF-7 cells)	IC50 [2] [µM]	IC50 [3] [µM]	effect on tubulin polymerization (tubulin)	IC50 [4] [µM]	IC50 [5] [µM]	IC50 [6] [µM]	selectivity index (SI) / cancer cell selectivity over normal cells (MRC-5), range [6]	IC50 [7] [µM]	IC50 [8] [µM]	accumulation of cells in the G2/M phase (A549 cells)	average tumor mass reduction at the endpoint (4T1 cells tumor) [%]	average tumor volume reduction at the endpoint compared to G1 (4T1 cells tumor) [%]	selectivity index (SI), cancer cells (A549) over normal cells (MRC-5) [8]	times lower activity than the CLC and NOZ ([6]; IC50 comparison)
CCCSc1ccc2[nH]c(N[C@H]3O[C@@H](CO)[C@H](O)[C@@H](O)[C@@H]3O)nc2c1 [Al–G, albendazole amine glucose conjugate]	701	slight accumulation of cells in the G2/M phase	156	895	inhibition of tubulin polymerization	182	131	131 to 182	five to seven times	> 1000	139	slight accumulation of cells in the G2/M phase	–	–	–	–
COc1cccc2c1C(=O)c1c(O)c3c(c(O)c1C2=O)C[C@@](O)(C(=O)CO)C[C@@H]3O[C@H]1C[C@H](N)[C@H](O)[C@H](C)O1 [doxorubicin]	–	–	–	–	–	–	–	–	–	–	–	–	14.5	29.4	–	–
COC(=O)Nc1nc2ccc(C(=O)c3cccs3)cc2[nH]1 [NOZ, nocodazole]	–	–	6.82	12	inhibited	10.5	7.41	–	1.1–1.8	–	10.8	–	–	–	1.2	–
CCCSc1ccc2nc(NC(=O)OC)[nH]c2c1 [Al, albendazole]	119	slight accumulation of cells in the G2/M phase	52.7	96.1	inhibition of tubulin polymerization	56.3	59	52.7 to 72.4	–	285	72.4	slight accumulation of cells in the G2/M phase	–	–	1.32	7–10
CC(=O)O[C@H]1C(=O)[C@@]2(C)[C@H]([C@H](OC(=O)c3ccccc3)[C@]3(O)C[C@H](OC(=O)[C@H](O)[C@@H](NC(=O)c4ccccc4)c4ccccc4)C(C)=C1C3(C)C)[C@]1(OC(C)=O)CO[C@@H]1C[C@@H]2O [PCL, paclitaxel]	–	–	–	–	enhanced the tubulin polymerization	–	–	–	–	–	–	–	–	–	–	–
